Experimental data published in ChEMBL document CHEMBL1121426, “Structure-activity study of antiulcerous and antiinflammatory drugs by discriminant analysis” (J Med Chem, 1980).

Assays:
Rattus norvegicus [1] = assay: Antiulcer activity in rat at the dose of 20 mg/kg administered intraperitoneally.; assay type: functional; settings: ip, route intraperitoneal
Method in brief: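 Pyloric ligation was done under ether on Wistar-King rats (200-250 g, 10 per group) fasted 24 h. Drug was suspended at 10 mg/mL in 0.9% saline with a trace of Tween 80 and given ip at 20 mg/kg; controls received saline. Forestomach ulcers were scored macroscopically 18 h later as an ulcer index. Percent inhibition was taken versus the mean control index; error <±10%.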

[2] = Partition coefficient (logP); assay type: physicochemical; settings: octanol/water
Rattus norvegicus [3] = assay: Tested for inhibition of edema growth in rat; assay type: functional; design: concentration or dose not given beside the values
Method in brief: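 Carrageenin paw edema in male Wistar rats (120-150 g, 10 per group). Dosing was oral, as 1% suspensions in 0.5% aqueous Na-CMC: phenylacetic acids at 100 mg/kg, aminouracils at 200 mg/kg. Paw volume was read by mercury displacement before and 3 h after injection. Percent inhibition of mean swelling was taken versus control; error <±10%.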

Structure (SMILES)	logP [2]	inhibition in vivo at 20 mg/kg (Rattus norvegicus [1]) [%]	Inhibition (Rattus norvegicus [3]) [%]
Nc1nc(N)nc(-c2c(Cl)cccc2Cl)n1	1.38	54	–
O=C(O)Cc1cccc(F)c1	1.59	–	0
Cc1cccc(CC(=O)O)c1	1.89	–	0
C=CCn1c(C)c(N(C)C)c(=O)n(-c2ccccc2)c1=O	1.44	–	54
COc1cc(CC(=O)O)cc(C(C)C)c1	2.75	–	10
CCCCOc1cc(C)cc(CC(=O)O)c1	3.38	–	3
CCOc1cccc(CC(=O)O)c1	1.88	–	17
O=C(O)Cc1cc(O)cc(-c2ccccc2)c1	2.75	–	14
CCN(CC)c1c(C)n(C)c(=O)n(-c2ccccc2)c1=O	2.11	–	45
COc1cc(CC(=O)O)cc(C2CCCCC2)c1	3.66	–	35
COc1cc(CC(=O)O)cc(-c2ccc(F)cc2)c1	3.5	–	74
COc1cc(CC(=O)O)cc(-c2ccc(Cl)cc2Cl)c1	4.08	–	60
Cc1c(N(C)C)c(=O)n(C)c(=O)n1C	0.99	–	37
Cc1c(N(C)C)c(=O)[nH]c(=O)n1-c1ccccc1	1.4	–	35
Cc1c(N(C)C)c(=O)n(C)c(=O)n1-c1ccccc1	1.19	–	65
C=CCN(CC=C)c1c(C)n(-c2ccccc2)c(=O)n(C)c1=O	2.59	–	46
COc1ccc(-n2c(C)c(N(C)C)c(=O)n(C)c2=O)cc1	1.96	–	41
Nc1nc(N)nc(-c2cc(C(F)(F)F)ccc2Cl)n1	2.27	51	–
Cc1c(N(C)C)c(=O)n(-c2ccccc2)c(=O)n1C	1.3	–	44
Cc1c(N(C)C)c(=O)n(CCO)c(=O)n1-c1ccccc1	1.12	–	34
COc1cc(CC(=O)O)cc(-c2ccc(C)cc2)c1	3.72	–	23
Cc1cc(CC(=O)O)cc(OCC(C)C)c1	3.33	–	13
Cc1c(N(C)C)c(=O)n(-c2ccccc2)c(=O)n1CCO	0.85	–	31
CCN(CC)c1c(C)n(-c2ccccc2)c(=O)n(CC)c1=O	2.78	–	53
COc1ccc(-c2cc(CC(=O)O)cc(OC)c2)cc1	3.28	–	13
COc1cc(C)cc(CC(=O)O)c1	1.94	–	6
O=C(O)Cc1cc(O)cc(-c2ccc(Cl)cc2)c1	3.42	–	14

Structure (SMILES)	logP [2]	inhibition in vivo at 20 mg/kg (Rattus norvegicus [1]) [%]	Inhibition (Rattus norvegicus [3]) [%]
O=C(O)Cc1cccc([N+](=O)[O-])c1	1.34	–	0
COc1cc(CC(=O)O)cc(-c2ccccc2)c1	3.3	–	68
CCN(CC)c1c(C)n(CC)c(=O)n(-c2ccccc2)c1=O	2.2	–	57
Cc1c(N2CCCCC2)c(=O)n(-c2ccccc2)c(=O)n1C	2.76	–	27
Nc1nc(N)nc(-c2ccc(Cl)cc2)n1	–	69	–
Nc1nc(N)nc(-c2cccc([N+](=O)[O-])c2)n1	1.57	85	–
Cc1c(N2CCOCC2)c(=O)n(-c2ccccc2)c(=O)n1C	0.69	–	35
O=C(O)Cc1cccc(Br)c1	2.36	–	0
CCCNc1c(C)n(C)c(=O)n(-c2ccccc2)c1=O	1.2	–	64
Nc1nc(N)nc(-c2cccc(C(F)(F)F)c2)n1	2.67	81	–
Nc1nc(N)nc(-c2cccc(SC(F)(F)F)c2)n1	3.2	87	–
CCn1c(=O)c(N(C)C)c(C)n(-c2ccccc2)c1=O	2.29	–	51
Nc1nc(N)nc(-c2ccc([N+](=O)[O-])cc2)n1	1.6	41	–
CCCCNc1c(C)n(C)c(=O)n(-c2ccccc2)c1=O	1.69	–	48
Cc1c(N(C)C)c(=O)n(C)c(=O)n1-c1ccc(Cl)cc1	2.32	–	41
O=C(O)Cc1cccc(Cl)c1	1.59	–	0
CCN(CC)c1c(C)n(-c2ccccc2)c(=O)n(C)c1=O	2.19	–	46
Cc1c(NCC(C)C)c(=O)n(-c2ccccc2)c(=O)n1C	1.48	–	58
CCCNc1c(C)n(-c2ccccc2)c(=O)n(C)c1=O	1.7	–	45
C=CCn1c(=O)c(N(C)C)c(C)n(-c2ccccc2)c1=O	1.98	–	75
Cc1c(N2CCOCC2)c(=O)n(C)c(=O)n1C1CCCCC1	2.39	–	44
COc1cc(CC(=O)O)cc(-c2ccccc2Cl)c1	3.66	–	75
COc1cccc(CC(=O)O)c1	1.45	–	-3
Cc1c(N2CCCC2)c(=O)n(-c2ccccc2)c(=O)n1C	2.26	–	32
COc1cc(CC(=O)O)cc(-c2ccc(Cl)cc2)c1	3.71	–	66
CC(C)Cc1ccc(CC(=O)O)cc1 [IBUFENAC]	3.38	–	32

Further lines, with some results ahead:

logP [2]	Structure (SMILES)	inhibition in vivo at 20 mg/kg (Rattus norvegicus [1]) [%]	Inhibition (Rattus norvegicus [3]) [%]
2.07	Nc1nc(N)nc(-c2ccc(Cl)cc2Cl)n1	100	–
1.45	Nc1nc(N)nc(-c2cc(F)ccc2Br)n1	78	–
1.38	Nc1nc(N)nc(-c2cc(F)ccc2Cl)n1	78	–
1.81	Nc1nc(N)nc(-c2cc(Cl)ccc2F)n1	89	–
1.92	Cc1ccc(-c2nc(N)nc(N)n2)cc1	54	–
1.53	COc1ccc(Br)cc1-c1nc(N)nc(N)n1	49	–
1.85	Nc1nc(N)nc(-c2cc(Cl)ccc2Br)n1	81	–
2.33	Nc1nc(N)nc(-c2cccc(Cl)c2)n1	100	–
0.49	Nc1nc(N)nc(-c2ccccc2[N+](=O)[O-])n1	11	–
1.41	Nc1nc(N)nc(-c2ccccc2I)n1	-7	–
1.73	Nc1nc(N)nc(-c2cccc(F)c2)n1	70	–
1.61	Nc1nc(N)nc(-c2ccc(F)cc2)n1	84	–
1.26	Nc1nc(N)nc(-c2ccccc2Br)n1	26	–
2.09	Nc1nc(N)nc(-c2ccc(Cl)cc2Br)n1	96	–
1.26	Cc1ccccc1-c1nc(N)nc(N)n1	28	–
1.03	CCOc1ccccc1-c1nc(N)nc(N)n1	-5	–
0.29	CS(=O)(=O)c1cccc(-c2nc(N)nc(N)n2)c1	-6	–
1.94	Nc1nc(N)nc(-c2cc(Br)ccc2F)n1	100	–
2.09	Nc1nc(N)nc(-c2cc(Br)ccc2Br)n1	43	–
2.16	CSc1cccc(-c2nc(N)nc(N)n2)c1	49	–
1.19	Nc1nc(N)nc(-c2ccccc2Cl)n1	36	–
2.44	Nc1nc(N)nc(-c2cccc(Br)c2)n1	96	–
0.58	COc1ccccc1-c1nc(N)nc(N)n1	1	–
2.04	Nc1nc(N)nc(-c2cc(Br)ccc2Cl)n1	86	–
1.65	CCc1ccccc1-c1nc(N)nc(N)n1	20	–
1.36	Nc1nc(N)nc(-c2ccccc2)n1 [BENZOGUANAMINE]	70	–
1.97	Nc1nc(N)nc(-c2cc(Cl)ccc2Cl)n1 [IRSOGLADINE]	100	–
